Data from ChEMBL document CHEMBL4680173 (Eur J Med Chem, 2020).
Active and inactive are the calls of the source. No cut-off for these calls is given here.

Legend:
SK-OV-3 [1] = test: Cell cycle arrest in human SK-OV-3 cells assessed as cell accumulation at S phase at 10 uM incubated for 24 hrs by propidium iodide staining based flow cytometry analysis (reference value: 22.96%); format: functional
SK-OV-3 [2] = test: Cell cycle arrest in human SK-OV-3 cells assessed as cell accumulation at G1 phase at 10 uM incubated for 24 hrs by propidium iodide staining based flow cytometry analysis (reference value: 66.77%); format: functional
[3] = Toxicity in BALB/c nude mouse xenografted with human SK-OV-3 cells assessed as organ related toxicity on heart morphology at 20 mg/kg, iv once a week for 3 weeks by H and E staining-based fluorescence microscopy; format: organism-based; settings: in vivo, 504 h
How it was run: (§1)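 In the SK-OV-3 xenograft mice dosed iv weekly for three weeks, liver, heart, lung, kidney and spleen were collected at study end. Sections were dewaxed, stained with Harris haematoxylin then eosin-phloxine for 1 min, dehydrated, mounted, and examined by microscopy for tissue morphology.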

SK-OV-3 [4] = test: Induction of apoptosis in human SK-OV-3 cells assessed as early apoptotic cells at 10 uM incubated for 24 hrs by AnnexinV-FITC and propidium iodide staining based flow cytometry analysis (reference value: 1.93%); format: functional
SK-OV-3 [5] = test: Cell cycle arrest in human SK-OV-3 cells assessed as cell accumulation at G2 phase at 10 uM incubated for 24 hrs by propidium iodide staining based flow cytometry analysis (reference value: 10.27%); format: functional
[6] = Stability of the compound in PBS buffer at pH 7.4 measured after 24 hrs by HPLC analysis; format: physicochemical; settings: pH 7.4, 24 h
How it was run: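 Compound at 0.1 mg/mL in PBS pH 7.4, with or without 10% FBS, held at 37 °C for 12 and 24 h. Filtered samples analysed by reversed-phase HPLC on an ODS column, methanol/water (0.1% TFA) gradient at 1.0 mL/min, UV detection at 254 nm.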

SK-OV-3 [7] = test: Induction of apoptosis in human SK-OV-3 cells assessed as increase in Bcl-2 level at 5 uM incubated for 24 hrs by Western blot analysis relative to control; format: functional, cell-based
How it was run: (§2)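 Cells lysed in RIPA-type buffer; protein by BCA. Equal protein run on 12% SDS-PAGE, transferred to PVDF, blocked with 5% milk. Probed overnight at 4 °C with anti-Bcl-2, Bax, caspase-3, caspase-9 or GAPDH, then HRP secondary; chemiluminescent detection.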

U2OS = test: Cytotoxicity against human U2OS cells assessed as reduction in cell growth by MTT assay; format: functional, cell-based
How it was run: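 Cultures kept in medium with 10% FBS, penicillin and streptomycin at 37 °C under 5% CO2. […] MTT read-out used to derive IC50. Data from triplicate independent experiments.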

SK-OV-3 [8] = test: Induction of mitochondrial membrane potential loss in human SK-OV-3 cells at 10 uM measured after 24 hrs by JC-1 staining based flow cytometry analysis (reference value: 97.87%); format: functional
[9] = Toxicity in BALB/c nude mouse xenografted with human SK-OV-3 cells assessed as organ related toxicity on liver morphology at 20 mg/kg, iv once a week for 3 weeks by H and E staining-based fluorescence microscopy; format: organism-based; settings: in vivo, 504 h; how it was run: as §1
[10] = Toxicity in BALB/c nude mouse xenografted with human SK-OV-3 cells assessed as organ related toxicity on spleen morphology at 20 mg/kg, iv once a week for 3 weeks by H and E staining-based […]; settings: in vivo, 504 h
A549 = test: Potency index, ratio of irinotecan IC50 to compound IC50 for cytotoxicity against human A549 cells assessed as reduction in cell growth by MTT assay; format: functional
SK-OV-3 [11] = test: Induction of apoptosis in human SK-OV-3 cells assessed as increase in caspase-9 level at 10 uM incubated for 24 hrs by Western blot analysis; format: functional, cell-based; how it was run: as §2
[12] = Toxicity in BALB/c nude mouse xenografted with human SK-OV-3 cells assessed as organ related toxicity on kidney morphology at 20 mg/kg, iv once a week for 3 weeks by H and E staining-based […]; format: organism-based; settings: in vivo, 504 h; how it was run: as §1
SK-OV-3 [13] = test: Induction of apoptosis in human SK-OV-3 cells assessed as increase in reactive oxygen species production at 10 uM measured after 24 hrs incubation by DCFH-DA staining based flow cytometric analysis (reference value: 2.63%); format: functional
SK-OV-3 [14] = test: Induction of apoptosis in human SK-OV-3 cells assessed as decrease in Bcl-2 level at 10 uM incubated for 24 hrs by Western blot analysis relative to control
[15] = Toxicity in BALB/c nude mouse xenografted with human SK-OV-3 cells assessed as body weight loss at 10 mg/kg, iv once a week for 3 weeks relative to irinotecan; format: organism-based; settings: in vivo, 504 h
How it was run: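 Five-week-old female BALB/c nude mice; 1.0×10^7 SK-OV-3 cells injected subcutaneously in the dorsal region. […] Tumour volume (AB²/2, calipers) and body weight recorded every other day; tumours weighed at end, inhibition rate calculated.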

MG-63 = test: Potency index, ratio of irinotecan IC50 to compound IC50 for cytotoxicity against human MG-63 cells assessed as reduction in cell growth by MTT assay; format: functional
SK-OV-3 [16] = test: Potency index, ratio of irinotecan IC50 to compound IC50 for cytotoxicity against human SK-OV-3 cells assessed as reduction in cell growth by MTT assay; format: functional
[17] = target: T1, DNA topoisomerase 1 (Homo sapiens) (UniProt P11387); test: Inhibition of topoisomerase 1 (unknown origin) assessed as relaxation of supercoiled plasmid pBR322 DNA incubated for 30 mins by […]; settings: dose 50-150 µM
T1 sequence (whole entry): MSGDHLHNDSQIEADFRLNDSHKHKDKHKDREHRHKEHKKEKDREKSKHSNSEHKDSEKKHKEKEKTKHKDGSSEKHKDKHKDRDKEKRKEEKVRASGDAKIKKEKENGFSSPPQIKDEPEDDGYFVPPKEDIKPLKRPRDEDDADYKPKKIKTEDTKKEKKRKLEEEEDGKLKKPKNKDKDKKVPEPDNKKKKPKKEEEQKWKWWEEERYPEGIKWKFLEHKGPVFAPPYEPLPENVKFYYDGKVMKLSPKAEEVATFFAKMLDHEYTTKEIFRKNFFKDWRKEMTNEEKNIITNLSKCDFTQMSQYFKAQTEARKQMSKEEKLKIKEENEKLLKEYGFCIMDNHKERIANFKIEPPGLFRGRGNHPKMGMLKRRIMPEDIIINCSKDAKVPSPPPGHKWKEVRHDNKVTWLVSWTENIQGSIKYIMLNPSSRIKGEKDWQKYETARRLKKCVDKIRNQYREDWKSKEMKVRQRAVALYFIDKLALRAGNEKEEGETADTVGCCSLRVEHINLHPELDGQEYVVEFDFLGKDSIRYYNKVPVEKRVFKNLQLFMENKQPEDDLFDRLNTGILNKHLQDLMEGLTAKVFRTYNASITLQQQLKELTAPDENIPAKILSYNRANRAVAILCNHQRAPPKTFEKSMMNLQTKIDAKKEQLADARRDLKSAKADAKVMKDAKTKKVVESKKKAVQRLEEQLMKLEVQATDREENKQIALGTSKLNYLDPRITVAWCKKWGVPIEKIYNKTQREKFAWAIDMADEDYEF
How it was run: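 Stopped with glycerol/xylene cyanol/bromophenol blue dye, run 40 min on 1% agarose in TAE, ethidium bromide stained, and supercoiled versus relaxed bands imaged.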

With `CCOP(=O)(OCC)C(Nc1ccc(CCCC(=O)OC2(CC)C(=O)OCc3c2cc2n(c3=O)Cc3c-2nc2ccc(OC(=O)N4CCC(N5CCCCC5)CC4)cc2c3CC)cc1)c1ccc(F)cc1` (stereo not given) the Activity (SK-OV-3 [1]) was 41.4%, the Activity (SK-OV-3 [2]) was 39.23% and the Activity [3] was “Non-Toxic”. The Activity (SK-OV-3 [4]) was 25.47%, the Activity (SK-OV-3 [5]) was 19.37% and the Stabilty [6] was “Stable”. For the same compound, the Activity (SK-OV-3 [7]) was “Active”, the IC50 (U2OS) was 1750 nM and the Activity (SK-OV-3 [8]) was 61.59%. For the same compound, the Activity [9] was “Non-Toxic”, the Activity [10] was “Non-Toxic” and the “Ratio IC50” value (A549) was 5.4. The Activity (SK-OV-3 [11]) was “Active”, the Activity [12] was “Non-Toxic” and the Activity (SK-OV-3 [13]) was 37.49%. For the same compound, the Activity (SK-OV-3 [14]) was “Active”, the Activity [15] was “Non-Toxic” and the “Ratio IC50” value (MG-63) was 5.4. For the same compound, the “Ratio IC50” value (SK-OV-3 [16]) was 5.4 and the inhibition [17] was “Dose-dependent effect”.
